The source of these data is ChEMBL document CHEMBL4359865, “Synthesis and evaluation of 2,5-furan, 2,5-thiophene and 3,4-thiophene-based derivatives as CXCR4 inhibitors” (Eur J Med Chem, 2019).

Series [1] deals with C-X-C chemokine receptor type 4 (Homo sapiens) (UniProt P61073). Put plainly: Inhibition of biotinylated TN14003 binding to CXCR4 in human MDA-MB-231 cells preincubated for 10 mins followed by biotinylated-TN14003 addition measured after 30 mins by streptavidin-rhodamine staining based fluorescence microscopic analysis. It counts as cell-based. The gist of the method: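 MDA-MB-231 cells (CXCR4-overexpressing) exposed to compound at 1, 10, 100 and 1000 nM for 10 min at room temperature. Cells fixed in chilled 4% paraformaldehyde, rehydrated in PBS, then stained with 0.05 µg/mL biotinylated TN14003 for 30 min at room temperature, washed three times in PBS, and stained with streptavidin-rhodamine (1:150) for 30 min. Read by fluorescence microscopy. EC taken as the lowest concentration, by order of magnitude, giving a significant drop in fluorescence versus control.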
Chain of C-X-C chemokine receptor type 4 (Homo sapiens) (P61073 whole entry): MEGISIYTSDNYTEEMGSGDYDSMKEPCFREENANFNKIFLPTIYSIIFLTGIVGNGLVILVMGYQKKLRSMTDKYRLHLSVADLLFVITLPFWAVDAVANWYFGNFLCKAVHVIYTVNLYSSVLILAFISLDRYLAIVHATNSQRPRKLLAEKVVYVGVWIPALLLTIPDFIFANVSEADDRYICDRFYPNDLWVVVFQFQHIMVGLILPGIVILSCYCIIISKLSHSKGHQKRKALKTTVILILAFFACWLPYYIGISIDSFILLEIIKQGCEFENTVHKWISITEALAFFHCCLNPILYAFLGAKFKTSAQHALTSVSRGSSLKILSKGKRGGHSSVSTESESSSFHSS

Series [2] has the same target. Put plainly: Inhibition of CXCR4-mediated chemotaxis in human MDA-MB-231 cells assessed as reduction in CXCL12alpha-induced cell invasion at 100 nM incubated for 22 hrs by hematoxylin/eosin dye-based matrigel assay relative to control. The gist of the method: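 Run in a Matrigel invasion chamber. The bottom chamber held CXCL12 (200 ng/mL). MDA-MB-231 cells were treated with compound at 100 nM, placed in the top chamber, and incubated 22 h in a humidified incubator. Non-invading cells were swabbed off; cells in the bottom chamber were H&E-stained, fixed in methanol and counted. Results given as % inhibition of invasion versus negative control.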

Series [3] in a line: Toxicity in C57BL/6J mouse at 10 mg/kg, ip. Particulars: in vivo. It counts as organism-based.
For another series, the system named is Mus musculus. Put plainly: Antiinflammatory activity in C57BL/6J mouse assessed as inhibition of carrageenan-induced paw edema at 10 mg/kg, ip daily dosed 30 mins after carrageenan challenge and measured after 74 hrs carrageenan challenge and 2 hrs post last dose by caliper method relative to control. It counts as functional.

Where only a bound is given, the exact number is not on record here.

As for `Clc1cccc(NCc2cscc2CNc2cccc(Cl)c2)c1`, the EC in series [1] is greater than 1000 nM.

Compound `Fc1cccc(NCc2cscc2CNc2cccc(F)c2)c1` registered an EC in series [1] greater than 1000 nM.

With `Cc1ccc(NCc2ccc(CNc3ccc(C)cc3)s2)cc1`, the EC in series [1] was found to be 100 nM. Besides, the inhibition (as a rule, the relative decrease from the control value, in per cent) in series [2] is 49%. Besides, in series [3], the Activity entry is “Non-Toxic”.

`FC(F)(F)c1cccc(NCc2ccc(CNc3cccc(C(F)(F)F)c3)o2)c1` yielded an EC in series [1] greater than 1000 nM.

As to `COc1cccc(NCc2ccc(CNc3cccc(OC)c3)s2)c1`, the EC in series [1] was determined as 1000 nM.

Regarding `FC(F)(F)c1ccccc1NCc1ccc(CNc2ccccc2C(F)(F)F)s1`, the EC in series [1] is greater than 1000 nM.

Consider `CCc1ccc(NCc2ccc(CNc3ccc(CC)cc3)o2)cc1`, for which the EC in series [1] is greater than 1000 nM.

In turn, `FC(F)(F)c1cccc(NCc2ccc(CNc3cccc(C(F)(F)F)c3)s2)c1` returned an EC in series [1] of 100 nM. Moreover, in series [2], the inhibition stood at 77%. Also, in series [3], the Activity entry is given as “Non-Toxic”.

The compound `Fc1ccccc1NCc1ccc(CNc2ccccc2F)o1` yielded an EC in series [1] of 10 nM. In series [2], the inhibition was 71%. Besides, the Activity entry in series [3] was “Non-Toxic”.

`Clc1cccc(NCc2ccc(CNc3cccc(Cl)c3)o2)c1`: the EC in series [1] is greater than 1000 nM.

As to `Clc1ccccc1NCc1ccc(CNc2ccccc2Cl)s1`, the EC in series [1] was 10 nM. Besides, in series [2], the inhibition is 93%. Further, the inhibition in vivo (in general, how much of the control response was suppressed) at 10 mg/kg in the series with Mus musculus was greater than 5%. The Activity result in series [3] is recorded as “Non-Toxic”.

For the compound `Cc1cccc(NCc2ccc(CNc3cccc(C)c3)o2)c1`, the EC in series [1] was greater than 1000 nM.

On to `COc1cccc(NCc2ccc(CNc3cccc(OC)c3)o2)c1`, for which the EC in series [1] was greater than 1000 nM.

In the case of `COc1ccc(NCc2ccc(CNc3ccc(OC)cc3)o2)cc1`, the EC in series [1] was greater than 1000 nM.

For `CCc1ccccc1NCc1ccc(CNc2ccccc2CC)s1`, in series [1], the EC came out at 1000 nM.

Take `Cc1ccccc1NCc1ccc(CNc2ccccc2C)o1`: the EC in series [1] was greater than 1000 nM.

In series [1], `Clc1ccc(NCc2ccc(CNc3ccc(Cl)cc3)o2)cc1` had an EC of 10 nM. In addition, the inhibition in series [2] worked out at 48%. Moreover, the inhibition in vivo at 10 mg/kg in the series with Mus musculus amounted to 17%. Besides, the Activity result in series [3] is “Non-Toxic”.

Turning to `CCc1ccccc1NCc1ccc(CNc2ccccc2CC)o1`, the EC in series [1] was found to be 1000 nM.

In series [1], `FC(F)(F)c1ccc(NCc2ccc(CNc3ccc(C(F)(F)F)cc3)o2)cc1` yielded an EC greater than 1000 nM.

In the case of `CCc1cccc(NCc2ccc(CNc3cccc(CC)c3)o2)c1`, the EC in series [1] is greater than 1000 nM.

As for `Clc1ccc(NCc2cscc2CNc2ccc(Cl)cc2)cc1`, in series [1], the EC is greater than 1000 nM.

For `CSc1ccc(NCc2ccc(CNc3ccc(SC)cc3)s2)cc1`, the EC in series [1] was found to be 100 nM. For the same compound, in series [2], the inhibition came out at 88%.

`Fc1ccccc1NCc1ccc(CNc2ccccc2F)s1` had an EC in series [1] of 1000 nM.

In series [1], `CCc1cccc(NCc2ccc(CNc3cccc(CC)c3)s2)c1` gave an EC greater than 1000 nM.

The compound `Clc1cccc(NCc2ccc(CNc3cccc(Cl)c3)s2)c1` gave an EC in series [1] of 100 nM. The inhibition in series [2] was found to be 51%. Also, the Activity result in series [3] is “Non-Toxic”.

`c1cc(CN2CCOCC2)sc1CN1CCOCC1` displayed an EC in series [1] greater than 1000 nM.

`Clc1ccccc1NCc1ccc(CNc2ccccc2Cl)o1` displayed an EC in series [1] greater than 1000 nM.

With `c1cc(CN2CCOCC2)oc1CN1CCOCC1`, the EC in series [1] is 1000 nM.

As to `COc1ccccc1NCc1ccc(CNc2ccccc2OC)o1`, in series [1], the EC was 100 nM. Further, the inhibition in series [2] is 5%.

As to `CN1CCN(Cc2ccc(CN3CCN(C)CC3)o2)CC1`, in series [1], the EC stood at 10 nM. For the same compound, in series [2], the inhibition worked out at 82%. Also, in series [3], the Activity result is “Non-Toxic”.

Compound `c1ccc(NCc2cscc2CNc2ccccc2)cc1` gave an EC in series [1] of 10 nM. The inhibition in series [2] is 72%. In addition, the Activity entry in series [3] is recorded as “Non-Toxic”.

`CCc1ccc(NCc2cscc2CNc2ccc(CC)cc2)cc1`: the EC in series [1] is greater than 1000 nM.

Take `Fc1cccc(NCc2ccc(CNc3cccc(F)c3)s2)c1`: in series [1], the EC was greater than 1000 nM.

As to `FC(F)(F)c1cccc(NCc2cscc2CNc2cccc(C(F)(F)F)c2)c1`, in series [1], the EC was greater than 1000 nM.

In turn, `c1ccc(NCc2ccc(CNc3ccccc3)s2)cc1` displayed an EC in series [1] of 1 nM. The inhibition in series [2] stood at 68%. Further, the inhibition in vivo at 10 mg/kg with Mus musculus came to 30%. For the same compound, the Activity result in series [3] is “Non-Toxic”.

In series [1], `COc1ccccc1NCc1ccc(CNc2ccccc2OC)s1` had an EC of 10 nM. The inhibition in series [2] amounted to 52%. For the same compound, the Activity result in series [3] was “Non-Toxic”.

For `FC(F)(F)c1ccc(NCc2ccc(CNc3ccc(C(F)(F)F)cc3)s2)cc1`, in series [1], the EC was greater than 1000 nM.

`Cc1ccc(NCc2cscc2CNc2ccc(C)cc2)cc1` yielded an EC in series [1] greater than 1000 nM.

In series [1], `c1ccc(NCc2ccc(CNc3ccccc3)o2)cc1` gave an EC greater than 1000 nM.

The compound `Fc1cccc(NCc2ccc(CNc3cccc(F)c3)o2)c1` displayed an EC in series [1] greater than 1000 nM.

`Fc1ccc(NCc2cscc2CNc2ccc(F)cc2)cc1` came in with an EC in series [1] greater than 1000 nM.

In the case of `Cc1ccccc1NCc1ccc(CNc2ccccc2C)s1`, the EC in series [1] stood at 10 nM. In series [2], the inhibition is 61%. In series [3], the Activity result is given as “Non-Toxic”.

In series [1], `FC(F)(F)c1ccc(NCc2cscc2CNc2ccc(C(F)(F)F)cc2)cc1` returned an EC greater than 1000 nM.

Regarding `CN1CCN(Cc2ccc(CN3CCN(C)CC3)s2)CC1`, in series [1], the EC worked out at 100 nM. In series [2], the inhibition worked out at 86%.

The compound `COc1ccc(NCc2ccc(CNc3ccc(OC)cc3)s2)cc1` returned an EC in series [1] of 10 nM. For the same compound, the inhibition in series [2] stood at 84%. Besides, in series [3], the Activity entry is reported as “Non-Toxic”.

In series [1], `c1cc(CN2CCSCC2)sc1CN1CCSCC1` registered an EC of 1 nM. In addition, the inhibition in series [2] stood at 88%. The Activity result in series [3] was “Non-Toxic”.

In series [1], `Cc1cccc(NCc2cscc2CNc2cccc(C)c2)c1` came in with an EC greater than 1000 nM.

Consider `Clc1ccc(NCc2ccc(CNc3ccc(Cl)cc3)s2)cc1`, for which the EC in series [1] was 1 nM. Also, in series [2], the inhibition stood at 22%.

In turn, `CCc1ccc(NCc2ccc(CNc3ccc(CC)cc3)s2)cc1` showed an EC in series [1] greater than 1000 nM.

In series [1], `Fc1ccc(NCc2ccc(CNc3ccc(F)cc3)o2)cc1` showed an EC of 100 nM. For the same compound, in series [2], the inhibition was found to be 53%. For the same compound, the inhibition in vivo at 10 mg/kg in the series on Mus musculus is 31%. In series [3], the Activity entry is “Non-Toxic”.

Compound `c1cc(CN2CCSCC2)oc1CN1CCSCC1` yielded an EC in series [1] of 10 nM. Also, the inhibition in series [2] came to 79%.

In series [1], `Cc1cccc(NCc2ccc(CNc3cccc(C)c3)s2)c1` displayed an EC greater than 1000 nM.

`Fc1ccc(NCc2ccc(CNc3ccc(F)cc3)s2)cc1` registered an EC in series [1] greater than 1000 nM.

In series [1], `Cc1ccc(NCc2ccc(CNc3ccc(C)cc3)o2)cc1` came in with an EC of 100 nM. Besides, the inhibition in series [2] is 75%. For the same compound, the inhibition in vivo at 10 mg/kg with Mus musculus was 15%. Also, the Activity entry in series [3] is recorded as “Non-Toxic”.

Regarding `CSc1ccc(NCc2ccc(CNc3ccc(SC)cc3)o2)cc1`, the EC in series [1] was greater than 1000 nM.

Take `c1ccc(NCc2ccc(CNc3ccccn3)cc2)nc1`: the inhibition in vivo at 10 mg/kg in the series on Mus musculus was determined as 40%. In addition, the Activity entry in series [3] is “Non-Toxic”.

`FC(F)(F)c1ccccc1NCc1ccc(CNc2ccccc2C(F)(F)F)o1`: in series [1], the EC amounted to 100 nM. Also, the inhibition in series [2] is 24%.
